Source: BindingDB's records for doi:10.1021/jm00042a007 (Merck Research Laboratories, 1994)
Bridge positions count the residues as written; N and C are the ends. Peptide text beside a SMILES is read from it.

Molecular target: Integrin alpha-IIb/beta-3 (Homo sapiens, UniProt P08514+P05106)
Test: Inhibition of platelet aggregation as the concentration necessary to inhibit the change in light.
Method in brief: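 Human gel-filtered platelets at 2 × 10^8/mL were mixed with 0.1 mg/mL human fibrinogen, 1 mM CaCl2 and compound, then aggregated with 10 µM ADP. Light transmittance was compared between control and treated samples.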

Integrin alpha-IIb/beta-3, sequence (P05106 27-788 limits assumed): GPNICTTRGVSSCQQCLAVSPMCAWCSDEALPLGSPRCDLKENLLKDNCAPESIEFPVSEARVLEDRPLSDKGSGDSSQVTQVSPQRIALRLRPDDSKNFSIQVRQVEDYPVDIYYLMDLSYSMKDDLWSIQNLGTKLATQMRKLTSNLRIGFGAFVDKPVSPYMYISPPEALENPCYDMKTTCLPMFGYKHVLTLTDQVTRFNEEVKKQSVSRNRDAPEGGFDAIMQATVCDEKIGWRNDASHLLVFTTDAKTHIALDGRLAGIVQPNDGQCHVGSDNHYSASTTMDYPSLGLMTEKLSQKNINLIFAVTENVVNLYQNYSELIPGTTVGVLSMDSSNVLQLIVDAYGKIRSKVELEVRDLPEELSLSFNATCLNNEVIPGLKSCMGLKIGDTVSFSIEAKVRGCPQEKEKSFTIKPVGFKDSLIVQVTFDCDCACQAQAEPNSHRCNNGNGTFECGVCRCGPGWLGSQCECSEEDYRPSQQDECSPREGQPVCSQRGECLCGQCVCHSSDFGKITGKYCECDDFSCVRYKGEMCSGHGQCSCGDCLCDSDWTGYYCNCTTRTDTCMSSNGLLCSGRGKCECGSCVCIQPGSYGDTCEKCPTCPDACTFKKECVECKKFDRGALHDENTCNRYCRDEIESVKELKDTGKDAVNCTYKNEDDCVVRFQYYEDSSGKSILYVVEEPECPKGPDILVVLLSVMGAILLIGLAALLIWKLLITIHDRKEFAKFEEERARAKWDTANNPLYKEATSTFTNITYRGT
Integrin alpha-IIb/beta-3, sequence (P08514 32-887 limits assumed): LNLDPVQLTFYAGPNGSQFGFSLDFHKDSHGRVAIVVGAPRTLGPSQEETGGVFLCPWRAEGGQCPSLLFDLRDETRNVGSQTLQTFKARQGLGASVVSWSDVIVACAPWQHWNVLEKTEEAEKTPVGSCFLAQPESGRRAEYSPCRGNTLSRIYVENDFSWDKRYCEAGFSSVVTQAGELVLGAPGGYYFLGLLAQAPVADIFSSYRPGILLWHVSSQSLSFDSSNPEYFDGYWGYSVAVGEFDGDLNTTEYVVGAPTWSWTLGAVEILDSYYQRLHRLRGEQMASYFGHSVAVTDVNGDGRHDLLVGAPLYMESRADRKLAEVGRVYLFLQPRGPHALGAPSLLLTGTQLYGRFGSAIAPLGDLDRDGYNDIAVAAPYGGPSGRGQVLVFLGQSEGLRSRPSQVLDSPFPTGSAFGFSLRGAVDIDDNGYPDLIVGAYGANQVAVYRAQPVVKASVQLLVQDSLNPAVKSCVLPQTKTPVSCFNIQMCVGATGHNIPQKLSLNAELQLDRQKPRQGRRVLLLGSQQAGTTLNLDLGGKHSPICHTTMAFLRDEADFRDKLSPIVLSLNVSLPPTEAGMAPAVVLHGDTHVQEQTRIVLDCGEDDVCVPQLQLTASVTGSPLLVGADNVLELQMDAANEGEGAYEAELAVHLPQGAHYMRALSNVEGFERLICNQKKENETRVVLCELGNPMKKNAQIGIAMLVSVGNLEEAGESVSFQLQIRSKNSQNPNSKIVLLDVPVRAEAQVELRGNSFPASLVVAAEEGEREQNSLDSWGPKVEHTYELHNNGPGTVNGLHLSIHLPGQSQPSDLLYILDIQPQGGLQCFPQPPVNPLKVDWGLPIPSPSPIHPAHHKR
Integrin alpha-IIb/beta-3, sequence (P08514 891-1039 limits assumed): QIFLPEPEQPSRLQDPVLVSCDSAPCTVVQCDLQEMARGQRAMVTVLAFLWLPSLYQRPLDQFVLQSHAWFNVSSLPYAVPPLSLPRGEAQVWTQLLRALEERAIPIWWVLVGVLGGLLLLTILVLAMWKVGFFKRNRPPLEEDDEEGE

Row | Structure (SMILES) | IC50
1 | O=C(O)[C@H](Cc1ccc(OCCCCC2CCNCC2)cc1)NS(=O)(=O)c1cccs1 [(S)-3-[4-(4-Piperidin-4-yl-butoxy)-phenyl]-2-(thiophene-2-sulfonylamino)-propionic acid] | 0.015 µM
2 | O=C(O)[C@H](Cc1ccc(OCCCCC2CCNCC2)cc1)NS(=O)(=O)/C=C/c1ccccc1 [(S)-2-((E)-2-Phenyl-ethenesulfonylamino)-3-[4-(4-piperidin-4-yl-butoxy)-phenyl]-propionic acid] | 0.043 µM
3 | CN1CCN(CCCOc2ccc(C[C@H](NC(=O)OCc3ccccc3)C(=O)O)cc2)CC1 [(S)-2-Benzyloxycarbonylamino-3-{4-[3-(4-methyl-piperazin-1-yl)-propoxy]-phenyl}-propionic acid] | 5.2 µM
4 | CC(=O)N[C@@H](Cc1ccc(OCCCCCCN)cc1)C(=O)O [(S)-2-Acetylamino-3-[4-(6-amino-hexyloxy)-phenyl]-propionic acid] | 18 µM
5 | NCCCCCCCCOc1ccc(C[C@H](NC(=O)OCc2ccccc2)C(=O)O)cc1 [3-[4-(8-Amino-octyloxy)-phenyl]-2-benzyloxycarbonylamino-propionic acid] | 38 µM
6 | O=C(O)[C@H](Cc1ccc(OCCCCC2CCNCC2)cc1)NS(=O)(=O)CCc1ccccc1 [(S)-2-(2-Phenyl-ethanesulfonylamino)-3-[4-(4-piperidin-4-yl-butoxy)-phenyl]-propionic acid] | 0.029 µM
7 | O=C(N[C@@H](Cc1ccc(OC/C=C/CC2CCNCC2)cc1)C(=O)O)OCc1ccccc1 [(S)-2-Benzyloxycarbonylamino-3-[4-((E)-4-piperidin-4-yl-but-2-enyloxy)-phenyl]-propionic acid] | 0.24 µM
8 | CC(=O)N[C@@H](Cc1ccc(OCCCCC2CCNCC2)cc1)C(=O)O [(S)-2-Acetylamino-3-[4-(4-piperidin-4-yl-butoxy)-phenyl]-propionic acid] | 0.5 µM
9 | CCCS(=O)(=O)N[C@@H](Cc1ccc(OCCCCC2CCNCC2)cc1)C(=O)O [(S)-3-[4-(4-Piperidin-4-yl-butoxy)-phenyl]-2-(propane-1-sulfonylamino)-propionic acid] | 0.023 µM
10 | O=C(N[C@@H](Cc1ccc(OCCCC2CCNCC2)cc1)C(=O)O)OCc1ccccc1 [(S)-2-Benzyloxycarbonylamino-3-[4-(3-piperidin-4-yl-propoxy)-phenyl]-propionic acid] | 6.2 µM
11 | N=C(N)NCCC[C@H](N)C(=O)NCC(=O)N[C@@H](CC(=O)O)C(=O)N[C@@H](Cc1c[nH]c2ccccc12)C(=O)O [2-[1-[1-amino-4-amino(imino)methylamino-(1S)-butylcarboxamidomethylcarboxamido]-2-carboxy-(1S)-ethylcarboxamido]-3-(1H-3-indolyl)-(2S)-propanoic acid] (H-RGDW-OH) | 1.7 µM
12 | CCCC(=O)N[C@@H](Cc1ccc(OCCCCCCN)cc1)C(=O)O [(S)-3-[4-(6-Amino-hexyloxy)-phenyl]-2-butyrylamino-propionic acid] | 5.7 µM
13 | NCCCCCCOc1ccc(C[C@H](NC(=O)c2ccccc2)C(=O)O)cc1 [(S)-3-[4-(6-Amino-hexyloxy)-phenyl]-2-benzoylamino-propionic acid] | 10 µM
14 | O=C(N[C@@H](Cc1ccc(OCCCc2ccccc2)cc1)C(=O)O)OCc1ccccc1 | > 1000 µM
15 | NCCCCCCOc1ccc(C[C@H](NS(=O)(=O)Cc2ccccc2)C(=O)O)cc1 | 1.9 µM
16 | O=C(CCc1ccccc1)N[C@@H](Cc1ccc(OCCCCC2CCNCC2)cc1)C(=O)O [(S)-2-(3-Phenyl-propionylamino)-3-[4-(4-piperidin-4-yl-butoxy)-phenyl]-propionic acid] | 0.1 µM
17 | O=C(N[C@@H](Cc1ccc(OCCCCN2CCNCC2)cc1)C(=O)O)OCc1ccccc1 [(S)-2-Benzyloxycarbonylamino-3-[4-(4-piperazin-1-yl-butoxy)-phenyl]-propionic acid] | 0.5 µM
18 | CC(=O)N[C@H]1CSSC[C@@H](C(=O)O)NC(=O)[C@H](CC(=O)O)NC(=O)CNC(=O)[C@H](CCCNC(=N)N)NC1=O [(4S,7R,13R,16S)-16-Acetylamino-7-carboxymethyl-13-(3-guanidino-propyl)-6,9,12,15-tetraoxo-1,2-dithia-5,8,11,14-tetraaza-cycloheptadecane-4-carboxylic acid] (Ac-CRGDC-OH; disulfide 1-5) | 0.68 µM
19 | CCCCCC(=O)N[C@@H](Cc1ccc(OCCCCCCN)cc1)C(=O)O | 5 µM
20 | CCCCC(=O)N[C@@H](Cc1ccc(OCCCCC2CCNCC2)cc1)C(=O)O [(S)-2-Pentanoylamino-3-[4-(4-piperidin-4-yl-butoxy)-phenyl]-propionic acid] | 0.047 µM
21 | O=C(N[C@@H](Cc1ccc(OCCCCCN2CCNCC2)cc1)C(=O)O)OCc1ccccc1 [(S)-2-Benzyloxycarbonylamino-3-[4-(5-piperazin-1-yl-pentyloxy)-phenyl]-propionic acid] | 1.1 µM
22 | CC(C)(C)NCCCOc1ccc(C[C@H](NC(=O)OCc2ccccc2)C(=O)O)cc1 [(S)-2-Benzyloxycarbonylamino-3-[4-(3-tert-butylamino-propoxy)-phenyl]-propionic acid] | 28 µM
23 | CCCCS(=O)(=O)N[C@H](CC(=O)O)Cc1ccc(OCCCCC2CCNCC2)cc1 [(S)-3-(Butane-1-sulfonylamino)-4-[4-(4-piperidin-4-yl-butoxy)-phenyl]-butyric acid] | 0.14 µM
24 | O=C(O)[C@H](Cc1ccc(OCCCCC2CCNCC2)cc1)NS(=O)(=O)c1ccccc1 [(S)-2-Benzenesulfonylamino-3-[4-(4-piperidin-4-yl-butoxy)-phenyl]-propionic acid] | 0.018 µM
25 | CS(=O)(=O)N[C@@H](Cc1ccc(OCCCCC2CCNCC2)cc1)C(=O)O [(S)-2-Methanesulfonylamino-3-[4-(4-piperidin-4-yl-butoxy)-phenyl]-propionic acid] | 0.063 µM
26 | CCCCS(=O)(=O)N[C@H](CC(=O)O)Cc1ccc(OCCCC2CCNCC2)cc1 [(S)-3-(Butane-1-sulfonylamino)-4-[4-(3-piperidin-4-yl-propoxy)-phenyl]-butyric acid] | 0.6 µM
27 | CCC(=O)N[C@@H](Cc1ccc(OCCCCC2CCNCC2)cc1)C(=O)O [(S)-3-[4-(4-Piperidin-4-yl-butoxy)-phenyl]-2-propionylamino-propionic acid] | 0.105 µM
28 | CC(C)(C)CC(C)(C)NCCCOc1ccc(C[C@H](NC(=O)OCc2ccccc2)C(=O)O)cc1 [(S)-2-Benzyloxycarbonylamino-3-{4-[3-(1,1,3,3-tetramethyl-butylamino)-propoxy]-phenyl}-propionic acid] | > 100 µM
